Only some compounds are listed: those with a hit (about 4.2% of all), similar ones and a draw of the others.
XBP1 UPR activ – activators of adaptive XBP1 UPR arm, primary screen, cell-based, CHO-XBP1 luciferase reporter, luminescence, uHTS; IRE1-XBP1 UPR activation; percent of tunicamycin response, DMSO as zero; activation, % at 20 µM; hit rate 0.33% among 330,000; AID 463104, 2010;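 active means versus positive control, 20 µM dose yields 30% or more activation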;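 further: 100% = tunicamycin at 10 µg/mL and 0% = DMSO only wells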
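Signal: luciferase luminescence; Assay system: CHO-XBP1 luciferase reporter cells; Amount: one thousand reporter cells per well; Dosing: 20 µM single concentration, DMSO 1%; Benchmarks: high control tunicamycin 10 µg/mL final, low control DMSO vehicle only; Schedule: 6 h compound exposure at 37 °C, 5% CO2; Evaluation: percent activation relative to tunicamycin reference.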
CHOP UPR activ – activators of apoptotic CHOP UPR arm, primary screen, cell-based, CHO-CHOP luciferase reporter, luminescence, uHTS. UPR activation; percent of tunicamycin response over DMSO baseline. activation, % at 10 µM. hit rate 0.34% among 330,000. AID 449763, 2010;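 active means at 10 µM dose, activation of 40% or more, normalized to positive control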;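 further: 100% = tunicamycin at 10 µg/mL and 0% = DMSO alone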
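Material: CHO-CHOP cells, stable luciferase reporter of PERK-eIF2a-CHOP signalling; quantity: 500 reporter cells seeded per well; buffer or medium: F12 medium containing 10% fetal bovine serum; compound: one dose, 10 µM in 0.5% DMSO; incubation: 6 h compound treatment, 37 °C; measured by: Steady-Glo luciferase luminescence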
ANO1 activ – TMEM16A chloride channel activators or potentiators, primary screen, cell-based, HTS; HEK293 TMEM16A/YFP-H148Q/I152L, iodide quench fluorescence; stronger effect = lower value; Anoctamin-1 (Mus musculus), Q8BHY3; hit rate 0.3% among 340,000; B-score at 10 µM;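 active means fluorescence-ratio B-score plate-corrected deviation score at least 3 library SD below zero, with starting fluorescence score within 5 deviations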;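 further: channel opened by trigger with iodide after compound preincubation; score built on the fluorescence ratio of max minus min over baseline; more negative score means more quench and so TMEM16A activation or potentiation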
Target sequence (Q8BHY3 whole entry, looked up): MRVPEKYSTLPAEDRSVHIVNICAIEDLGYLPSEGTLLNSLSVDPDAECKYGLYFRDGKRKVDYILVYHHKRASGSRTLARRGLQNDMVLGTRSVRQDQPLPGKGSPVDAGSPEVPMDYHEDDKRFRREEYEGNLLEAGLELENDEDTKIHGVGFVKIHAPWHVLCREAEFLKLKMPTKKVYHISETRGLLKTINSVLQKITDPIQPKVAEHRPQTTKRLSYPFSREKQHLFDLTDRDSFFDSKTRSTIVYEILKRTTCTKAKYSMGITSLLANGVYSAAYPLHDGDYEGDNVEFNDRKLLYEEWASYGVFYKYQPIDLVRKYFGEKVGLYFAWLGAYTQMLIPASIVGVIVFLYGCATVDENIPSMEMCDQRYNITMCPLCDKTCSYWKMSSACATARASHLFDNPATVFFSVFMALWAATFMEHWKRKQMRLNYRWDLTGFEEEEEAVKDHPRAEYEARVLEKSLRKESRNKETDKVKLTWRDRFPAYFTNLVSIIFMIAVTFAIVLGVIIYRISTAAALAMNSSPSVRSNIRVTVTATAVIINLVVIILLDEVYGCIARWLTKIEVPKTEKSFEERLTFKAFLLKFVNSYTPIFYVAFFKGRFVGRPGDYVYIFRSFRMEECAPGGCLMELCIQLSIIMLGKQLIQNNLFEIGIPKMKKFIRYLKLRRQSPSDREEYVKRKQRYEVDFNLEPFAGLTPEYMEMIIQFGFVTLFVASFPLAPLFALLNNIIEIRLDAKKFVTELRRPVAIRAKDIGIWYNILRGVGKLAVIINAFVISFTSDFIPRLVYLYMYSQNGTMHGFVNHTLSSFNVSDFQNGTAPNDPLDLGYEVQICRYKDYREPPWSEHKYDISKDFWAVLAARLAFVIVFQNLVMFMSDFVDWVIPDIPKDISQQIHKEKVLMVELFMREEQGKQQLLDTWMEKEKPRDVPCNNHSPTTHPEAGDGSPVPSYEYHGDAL
Hep lipid drop – inhibitors of hepatocyte lipid droplet formation, primary screen, imaging, high-throughput imaging, BODIPY stain. AML12 mouse hepatocytes, oleate lipid droplets. hit rate 0.4% among 240,000. inhibition, % at 6.5 µM;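 active means lipid droplet intensity inhibited by at least 50%, with more than 500 cells counted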
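Test system: AML12 mouse liver cells; schedule: overnight exposure; technique: high-content imaging of BODIPY-stained droplets and DAPI nuclei; read-out: % inhibition of corrected integrated BODIPY droplet signal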
TMEM16A inh – TMEM16A chloride channel inhibitors, primary screen, cell-based, HTS; hit rate 1.2% among 310,000; HEK293 TMEM16A/YFP iodide influx fluorescence, ionomycin; normalized B-score (activity score, 25-100; higher = stronger inhibition) at 10 µM; Anoctamin-1 (Mus musculus), Q8BHY3;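 active means ratio plate-corrected score three or more library SD toward inhibition, starting fluorescence score within five deviations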;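 further: score derived from kinetic fluorescence span divided by baseline fluorescence per well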
CHOP inhibitor – inhibitors of CHOP promoter induction, primary screen, cell-based, unfolded protein response, luciferase reporter. AID 2732, 2010. inhibition, % at 10 µM. CHO-K1 CHOP-promoter luciferase, tunicamycin-induced, 15-18 h. hit rate 3.8% among 220,000;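 active means compounds that reduced the stress-induced luciferase reporter signal by more than about 70% of percent inhibition, limit read from the data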;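 further: 0% = tunicamycin plus vehicle and 100% = wells without tunicamycin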
CHOP confirm – retest of CHOP induction inhibitors, confirmation, cell-based. shares compounds with CHOP inhibitor. CHO-CHOP promoter luciferase reporter, tunicamycin-induced, luminescence. inhibition, % at 10 µM. hit rate 45% among 2,100;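 active means mean of three repeat readings of reporter signal inhibition above a set limit, cut at about 70% in these data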;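 further: 0% = tunicamycin plus vehicle and 100% = wells lacking tunicamycin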
* = called active by the depositor; i = inactive; / = no result given; ! = a repeat was not active.

SMILES	XBP1 UPR activ	CHOP UPR activ	ANO1 activ	Hep lipid drop	TMEM16A inh	CHOP inhibitor	CHOP confirm
Oc1ccccc1-c1cc(-c2ccccc2Cl)[nH]n1	-1	2	i	10	i	99*	10
Cc1cc(C)c(C)c(OCc2nc(-c3cccnc3)no2)c1	-3	-1	i	-13	i	97*	35
CC(C(=O)Nc1ccc(C(=O)O)cc1)N1C(=O)c2ccccc2C1=O (stereo not given)	4	-2	i	/	i	-39	/
O=C(Nc1nccs1)c1cc2c(s1)CCCCC2	-16	-9	i	5	i	98*	78*
CSc1nc(N)c2ncn([C@@H]3O[C@H](COP(=O)(O)OP(=O)(O)O)[C@H](O)C3O)c2n1 (stereo not given in full)	/	/	/	/	/	10	/
Cc1ccc(N2CCN(S(=O)(=O)c3nnc(NC(=O)c4ccccc4)s3)CC2)cc1	2	-1	i	-1	i	/	/
C=C(C)[C@@H]1CC[C@]2(C(=O)O)CC[C@]3(C)[C@H](CC[C@@H]4[C@@]5(C)CC[C@H](O)C(C)(C)[C@@H]5CC[C@]43C)[C@@H]12	12	1	i	2	i	103*	66
Cc1nc2c(C(=O)NCCC(C)C)c[nH]n2c(=O)c1Cl	-4	0	i	-5	i	20	/
Cc1c(Br)c([N+](=O)[O-])nn1CC(=O)Nc1ccc(C(C)C)cc1	1	0	i	-7	i	96*	13
Cc1ccc(C)c(OCC(=O)Nc2nonc2NC(=O)COc2cc(C)ccc2C)c1	0	0	i	-4	i	101*	64
CCCCN=c1scc(-c2ccc3c(c2)NC(=O)CO3)n1N=C1CCCC1	0	0	i	17	i	106*	105*
Cc1ccc(C(=O)CCC(=O)Nc2cccc(C(F)(F)F)c2)cc1	-2	-3	i	/	i	102*	41
Cc1cc(C)cc(C(=O)N2CCC3(CC2)NCCc2[nH]cnc23)c1	2	2	i	1	i	/	/
COc1ccc(OC)c(CNC(=O)CCc2cn(C)c3ccccc23)c1	-4	0	i	-80	i	/	/
O=C(COC(=O)CCNS(=O)(=O)c1ccccc1)NC1CC1	0	0	i	/	/	/	/
CCCCCCCC(=O)N/N=C/c1ccc(Br)cc1	0	0	i	/	i	97*	132*
CCNc1nc(NCC)n2c(SCC(=O)Nc3ccc(C)cc3Br)nnc2n1	-1	2	i	/	/	/	/
CCCCCc1cc(=O)oc2c(C(CCN3CCCCC3)c3cc(OC)c(OC)c(OC)c3)c(OC)cc(OC)c12 (stereo not given)	1	7	i	22	i	105*	53
COc1ccc2c(c1)c1ncn(CCN3CCCC3)c(=O)c1n2C	4	-2	i	/	i	101*	18
Cc1ccc(O)c(C2=Nc3ccccc3N=C(c3ccc([N+](=O)[O-])cc3)C2)c1	-3	-2	i	-4	i	-17	/
O=C(NC1CCCC1)C1CCN(C(=O)c2ccccc2Cl)CC1	2	1	i	-3	i	/	/
COc1ccc(N=c2ssnc2Cl)cc1	-3	5	i	-11	i	109*	2
COc1ccc(CNC(=O)COc2ccc(OC)cc2)cc1	-8	6	i	/	i	/	/
CCCOC(=O)c1ccc(Oc2c(-c3ccc(O)cc3O)n[nH]c2C)cc1	-1	-1	i	/	25*	105*	69
O=[N+]([O-])c1ccc(O)c(/C=N/Nc2ccccn2)c1	/	/	i	-28	i	105*	11
SMILES	XBP1 UPR activ	CHOP UPR activ	ANO1 activ	Hep lipid drop	TMEM16A inh	CHOP inhibitor	CHOP confirm
CCCCn1c(-c2ccco2)nc2oc3ccccc3c(=O)c2c1=O	4	1	i	-10	i	-4	/
O=C(CCl)Nc1cn(-c2ccccc2)nc1-c1ccc(F)cc1	-5	15	i	-1	i	105*	100*
Cc1nn(S(=O)(=O)c2ccc(F)cc2)c(C)c1S(=O)(=O)N1CCCCC1	-3	-1	i	-1	i	/	/
CC1CCCCC1NC(=O)CN1C(=O)c2ccccc2S1(=O)=O (stereo not given)	-6	-1	i	-2	i	/	/
Nc1c(N(C(=O)Nc2ccc(Cl)c(Cl)c2)C2CCCC2)c(=O)[nH]c(=O)n1Cc1ccccc1	-3	0	i	-17	i	103*	115*
COC(=O)c1ccc(C2=NOC(C)(c3sc(-c4ccccc4)nc3C)C2)cc1 (stereo not given)	-1	1	i	20	i	11	/
Cc1ccc(NN2C(=O)C=C(c3ccc(Cl)cc3)C2=O)cc1	-11	-5	i	12	i	108*	140*
Cc1nn2c(N)c(C#N)cnc2c1-c1ccc(Cl)cc1	-2	-1	i	-17	i	98*	-26
C=CCc1cc(C)ccc1OCC(O)CN1CCN(c2ccccc2)CC1 (stereo not given)	-2	0	i	/	i	106*	96*
CC1=CSC2=NC(=O)/C(=C\c3cccn3-c3ccccc3)C(=N)N12	1	3	i	-2	i	-7	/
O=C(CC1SC(=NCc2ccccc2)NC1=O)Nc1ccccc1 (stereo not given)	-1	1	i	-18	i	-30	/
CC(C)CC(CO)N1CCN(C(=O)c2cccc(Cl)c2)CCC1=O (stereo not given)	-3	0	i	/	i	/	/
CC(C)Oc1ccc(CNC(=O)CC(c2ccccc2)c2cc(Cl)ccc2O)cc1 (stereo not given)	-1	0	i	/	100*	98*	104*
COc1cccc(C(=O)Nc2cc3c(cc2C(C)=O)OCCO3)c1	2	4	i	2	i	-25	/
CN(C)c1ccc(C(CNS(=O)(=O)c2ccc(F)cc2)c2c[nH]c3ccccc23)cc1 (stereo not given)	-2	-1	i	32	i	107*	19
COc1ccccc1-c1nnc(NC(=O)c2ccc(S(=O)(=O)N(C)Cc3ccccc3)cc2)o1	1	24	/	11	i	97*	97*
Cc1ccc(C(C)C)c(OCC(=O)NN=C(CCl)CCl)c1	-2	10	/	6	i	106*	8
NC(=O)NS(=O)(=O)Oc1ccccc1	1	1	i	-3	i	/	/

Screening results as filed in PubChem BioAssay.
